Here are results for seven compounds from ChEMBL document CHEMBL3588807, “Cytotoxic Indolocarbazoles from Actinomadura melliaura ATCC 39691” (J Nat Prod, 2015).

Each structure is given as a SMILES string. Active and inactive are the calls of the source. The calls are words filed in the database; no cut-off is given here.

For experiment [1], the system named is Saccharomyces cerevisiae. Briefly: Antimicrobial activity against Saccharomyces cerevisiae ATCC 204508 assessed as inhibition of microbial growth up to 60 uM incubated for 24 hrs. Format: functional, organism-based. A digest of the protocol: (§1)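 MIC determined in triplicate against bacterial and yeast strains. Bacterial MICs were read after 16–48 h of incubation and the Saccharomyces cerevisiae MIC after 24 h. Procedure otherwise follows an earlier report.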

In a further experiment the test system is Salmonella enterica. The experiment in a line: Antimicrobial activity against Salmonella enterica ATCC 10708 assessed as inhibition of microbial growth up to 60 uM incubated for 16 to 48 hrs. Format: functional, organism-based. A digest of the protocol:
as §1

The next experiment deals with Escherichia coli. The experiment in a line: Antimicrobial activity against Escherichia coli NRRL B-3708 assessed as inhibition of microbial growth up to 60 uM incubated for 16 to 48 hrs. Format: functional, organism-based. A digest of the protocol: as §1
Experiment [2] has as its system Micrococcus luteus. The experiment in a line: Antimicrobial activity against Micrococcus luteus NRRL B-287 assessed as inhibition of microbial growth up to 60 uM incubated for 16 to 48 hrs. Format: functional, organism-based. A digest of the protocol: as §1
The test system of experiment [3] is Mycolicibacterium smegmatis. Briefly: Antimicrobial activity against Mycobacterium smegmatis ATCC 14468 assessed as inhibition of microbial growth up to 120 uM incubated for 16 to 48 hrs. The format is functional, organism-based. A digest of the protocol:
as §1

Experiment [4] relates to A549. The experiment in a line: Cytotoxic activity against human A549 cells assessed as cell viability at 10 uM incubated for 72 hrs. The note with it: A549, 72 h, read-out: Activity. The format is functional. A digest of the protocol:
(§2)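 Single-dose viability screen at 10 μM, run in triplicate, on human cancer cell lines.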

The subject of experiment [5] is Staphylococcus aureus. The experiment in a line: Antimicrobial activity against Staphylococcus aureus ATCC 6538 assessed as inhibition of microbial growth up to 60 uM incubated for 16 to 48 hrs. Format: functional, organism-based. A digest of the protocol:
as §1

Experiment [6] can be described thus: Cytotoxic activity against human U118MG cells assessed as cell viability at 10 uM incubated for 72 hrs. Format: functional. As to conditions: U-118-MG, read-out: Activity. A digest of the protocol:
as §2

In experiment [7] the test system is PC-3. The experiment in a line: Cytotoxic activity against human PC3 cells assessed as cell viability at 10 uM incubated for 72 hrs. As to conditions: PC-3, 72 h, read-out: Activity. Format: functional. A digest of the protocol:
as §2

In experiment [8] the test system is Saccharomyces cerevisiae. The experiment in a line: Antimicrobial activity against Saccharomyces cerevisiae ATCC 204508 assessed as inhibition of microbial growth incubated for 24 hrs. The format is functional. The note with it: ATCC 204508, 24 h. A digest of the protocol: as §1
Experiment [9] concerns Staphylococcus aureus. The experiment in a line: Antimicrobial activity against Staphylococcus aureus ATCC 6538 assessed as inhibition of microbial growth incubated for 16 to 48 hrs. The format is functional. A digest of the protocol:
as §1

The subject of experiment [10] is Mycolicibacterium smegmatis. Briefly: Antimicrobial activity against Mycobacterium smegmatis ATCC 14468 assessed as inhibition of microbial growth incubated for 16 to 48 hrs. The format is functional. A digest of the protocol: as §1
Experiment [11] deals with Micrococcus luteus. Briefly: Antimicrobial activity against Micrococcus luteus NRRL B-287 assessed as inhibition of microbial growth incubated for 16 to 48 hrs. The format is functional. A digest of the protocol:
as §1

Experiment [12] has as its system PC-3. The experiment in a line: Cytotoxic activity against human PC3 cells assessed as reduction in cell viability incubated for 72 hrs. The format is functional, cell-based. The note with it: PC-3, 72 h. A digest of the protocol: (§3)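 IC50 determined from viability over 0.03 to 100 000 nM, run in triplicate, on human cancer cell lines.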
The nature of experiment [13]: Cytotoxic activity against human U118MG cells assessed as reduction in cell viability incubated for 72 hrs. The format is functional, cell-based. The note with it: U-118-MG. A digest of the protocol: as §3
Experiment [14] deals with A549. The experiment in a line: Cytotoxic activity against human A549 cells assessed as reduction in cell viability incubated for 72 hrs. Format: functional, cell-based. The note with it: A549, 72 h. A digest of the protocol:
as §3

In the case of `CN1C(=O)c2c(c3c4cccc(Cl)c4[nH]c3c3[nH]c4ccccc4c23)C1=O`, the “growth inhibition (GI)” value (with Saccharomyces cerevisiae [1]; with Salmonella enterica; with Escherichia coli; in the experiment with Micrococcus luteus [2]; in experiment [3]; with Staphylococcus aureus [5]) was “inactive” each time. Besides, the viability at 10 µM in the experiment on A549 [4] amounted to 164%; in experiment [6], 186%; with PC-3 [7], 155%.

Turning to `CO[C@H]1[C@H](O)[C@@H](O)[C@H](n2c3c(Cl)cccc3c3c4c(c5c6ccccc6[nH]c5c32)C(=O)N(C)C4=O)O[C@@H]1CO`, the “growth inhibition (GI)” value (in the experiment with Saccharomyces cerevisiae [1]; in the experiment with Salmonella enterica; in the experiment with Escherichia coli; with Micrococcus luteus [2]; in [3]; in the experiment with Staphylococcus aureus [5]) was “inactive” each time. The viability at 10 µM came out at 47.4% in the experiment with A549 [4], 40.5% in [6] and 69% with PC-3 [7].

Regarding `O=C1NC(=O)c2c1c1c3ccccc3[nH]c1c1c2c2ccccc2n1[C@@H]1O[C@H](CO)[C@@H](O)[C@H](O)[C@H]1O`, the “growth inhibition (GI)” value (in the experiment on Saccharomyces cerevisiae [1]; with Salmonella enterica; with Escherichia coli; in the experiment with Micrococcus luteus [2]; in experiment [3]; with Staphylococcus aureus [5]) was “inactive” in each case. The results for the viability at 10 µM (in the experiment on A549 [4]; in experiment [6]; with PC-3 [7]) were 32.6%, 53.6% and 47.7%, respectively.

As a reminder, the MIC is the lowest concentration found to suppress growth. As to `CO[C@H]1[C@H](O)[C@@H](O)[C@H](n2c3ccccc3c3c4c(c5c6ccccc6[nH]c5c32)C(=O)N(C)C4=O)O[C@@H]1CO`, the MIC was greater than 60 µM with Saccharomyces cerevisiae [8], 7.5 µM with Staphylococcus aureus [9], greater than 120 µM in experiment [10] and 15 µM with Micrococcus luteus [11]. Further, the “growth inhibition (GI)” value in the experiment on Salmonella enterica and in the experiment on Escherichia coli was “inactive” throughout. Besides, the viability at 10 µM came out at 96.6% with A549 [4], 61% in experiment [6] and 98.3% in the experiment on PC-3 [7].

Usually IC50 stands for the concentration needed to halve the response being measured. `CN[C@H]1CO[C@@H](OC[C@H]2O[C@@H](n3c4c(Cl)cccc4c4c5c(c6c7ccccc7[nH]c6c43)C(=O)NC5=O)[C@H](O)[C@@H](O)[C@@H]2OC)C[C@@H]1O`: the minimum inhibitory concentration (MIC) is greater than 60 µM in the experiment with Saccharomyces cerevisiae [8], 7.5 µM in the experiment on Staphylococcus aureus [9], 120 µM in experiment [10] and 7.5 µM with Micrococcus luteus [11]. Moreover, the “growth inhibition (GI)” value in the experiment on Salmonella enterica and in the experiment with Escherichia coli was “inactive” throughout. The viability at 10 µM with A549 [4] came to 19.9%; in [6], 31.3%; with PC-3 [7], 39%. Further, the IC50 in the experiment with PC-3 [12] turned out to be 45.8 nM; in [13], 47.3 nM; in the experiment with A549 [14] it was 69.6 nM.

As for `CN[C@H]1CO[C@@H](OC[C@H]2O[C@@H](n3c4c(Cl)cccc4c4c5c(c6c7ccccc7[nH]c6c43)C(=O)N(C)C5=O)[C@H](O)[C@@H](O)[C@@H]2OC)C[C@@H]1O`, the minimum inhibitory concentration (MIC) was 7.5 µM in the experiment with Saccharomyces cerevisiae [8], 1 µM in the experiment on Staphylococcus aureus [9], 60 µM in experiment [10] and 7.5 µM in the experiment with Micrococcus luteus [11]. For the same compound, the “growth inhibition (GI)” value in the experiment on Salmonella enterica and in the experiment with Escherichia coli was “inactive” in each case. The viability at 10 µM worked out at 10.5% with A549 [4], 20.8% in [6] and 27% in the experiment on PC-3 [7]. In addition, the IC50 is 106 nM in the experiment on PC-3 [12], 56.8 nM in experiment [13] and 76.4 nM with A549 [14].

On to `CN[C@H]1CO[C@@H](OC[C@H]2O[C@@H](n3c4ccccc4c4c5c(c6c7ccccc7[nH]c6c43)C(=O)N(C)C5=O)[C@H](O)[C@@H](O)[C@@H]2OC)C[C@@H]1O`, for which the minimal inhibitory concentration (MIC) in the experiment on Saccharomyces cerevisiae [8] was greater than 60 µM; in the experiment on Staphylococcus aureus [9], 7.5 µM; in experiment [10], 120 µM; with Micrococcus luteus [11], 7.5 µM. In addition, the “growth inhibition (GI)” value in the experiment on Salmonella enterica and with Escherichia coli was “inactive” each time. The viability at 10 µM with A549 [4] is 16.6%; in experiment [6] it was 29.4%; with PC-3 [7], 36.4%.
